Published values from different studies.
Lines come from different studies, so protocols differ.

| Structure (SMILES) | target or system | assay | system | setting | quantity | result |
| --- | --- | --- | --- | --- | --- | --- |
| O=c1c2ccc(Oc3ccc(OC(F)(F)F)cc3)cc2[nH]c2cc(Cl)c(F)cc12 |  | metabolic stability | mouse, liver microsomes | 1 µM, pH 7.4 | half-life | > 60 min |
| Nc1nc(S)nc(O)c1N=Cc1cn(-c2ccccc2)nc1-c1ccccc1 | MCF-10A | cell growth or viability |  | 48 h | CC50 | > 30 µM |
| Cc1ccc(C=CC(=O)c2ccc(NC(=O)CN3CCN(c4ccc(Cl)cc4)CC3)cc2)cc1 | MCF-10A | cell growth or viability, MTT |  | 50 µM, 96 h | viability | 89% |
| O=c1c2c([nH]c3ccc(Oc4ccc(OC(F)(F)F)cc4)cc13)CCCC2 |  | metabolic stability | mouse, liver microsomes | 1 µM, pH 7.4 | half-life | 35.5 min |
| COc1ccc(N2CCN(CC(=O)Nc3ccc(C(=O)C=Cc4ccc(C)cc4)cc3)CC2)cc1 | MCF-10A | cell growth or viability, MTT |  | 50 µM, 96 h | viability | 90% |
| CNS(=O)(=O)c1ccc(Nc2ncc(C(F)(F)F)c(N3CCC[C@](C)(O)C3)n2)c(C)c1 | MDCK |  | Caco-2 | 1 µM, 2 h, pH 7.4 | Papp A→B | 16 ×10⁻⁶ cm/s |
| COc1nc(-c2cccc(-c3ccccc3)c2C)ccc1CNCCNC(=O)CCCCCCCCCCC(=O)N1CCN(CCNC(=O)c2cc3c(=O)n4cccc(C)c4nc3n(CCc3cccs3)c2=N)CC1 |  |  | male Sprague-Dawley rat, plasma | oral, 40 mg/kg | half-life | 408 min |
| CC(=O)N1N=C(c2ccc(NC(=O)CN3CCN(c4ccc(Cl)cc4)CC3)cc2)CC1c1ccc(Cl)cc1Cl (stereo not drawn) | MCF-10A | cell growth or viability, MTT |  | 50 µM, 96 h | viability | 91% |
| COc1ccc(-c2nn(-c3ccccc3)cc2C=Nc2c(N)nc(S)nc2O)cc1 | MCF-10A | cell growth or viability |  | 48 h | CC50 | > 40 µM |
| Cc1cc(S(=O)(=O)N[C@]2(C)C[C@H](N3CCN(CC4CCN(c5ccc6c(c5F)n(C)c(=O)n6C5CCC(=O)NC5=O)CC4)CC3)C2)ccc1Nc1ncc(C(F)(F)F)c(N2CCC[C@](C)(O)C2)n1 (stereo partly drawn) | MDCK |  | Caco-2 | 1 µM, 2 h, pH 7.4 | Papp A→B | 3.2 ×10⁻⁶ cm/s |
| O=c1c2ccc(Oc3ccccc3OC(F)(F)F)cc2[nH]c2cc(Cl)cc(F)c12 |  | metabolic stability | mouse, liver microsomes | 1 µM, pH 7.4 | half-life | 43.4 min |
| COc1ccc(N2CCN(CC(=O)Nc3ccc(C4=NN(C(C)=O)C(c5ccc(Br)cc5)C4)cc3)CC2)cc1 (stereo not drawn) | MCF-10A | cell growth or viability, MTT |  | 50 µM, 96 h | viability | 86% |
| O=c1c2ccccc2[nH]c2cc(Oc3ccc(OC(F)(F)F)cc3)ccc12 |  | metabolic stability | mouse, liver microsomes | 1 µM, pH 7.4 | half-life | 26.9 min |
| COc1ccc(N2CCN(CC(=O)Nc3ccc(C4=NN(C(C)=O)C(c5ccccc5)C4)cc3)CC2)cc1 (stereo not drawn) | MCF-10A | cell growth or viability, MTT |  | 50 µM, 96 h | viability | 87% |
| CNS(=O)(=O)c1ccc(Nc2ncc(C(F)(F)F)c([C@H]3CC[C@@](C)(O)CC3)n2)c(C)c1 | MDCK |  | Caco-2 | 1 µM, 2 h, pH 7.4 | Papp A→B | 7.6 ×10⁻⁶ cm/s |
| O=c1c2cc(F)c(Oc3ccc(OC(F)(F)F)cc3)cc2[nH]c2cc(Cl)cc(F)c12 |  | metabolic stability | mouse, liver microsomes | 1 µM, pH 7.4 | half-life | > 60 min |
| CNS(=O)(=O)c1ccc(Nc2ncc(C(F)(F)F)c(N3CCC(C)(O)CC3)n2)c(C)c1 | MDCK |  | Caco-2 | 1 µM, 2 h, pH 7.4 | Papp A→B | 9 ×10⁻⁶ cm/s |
| O=c1c2ccc(OCc3ccc(C(F)(F)F)cc3)cc2[nH]c2cc(Cl)cc(F)c12 |  | metabolic stability | mouse, liver microsomes | 1 µM, pH 7.4 | half-life | > 60 min |
| COc1ccc(N2CCN(CC(=O)Nc3ccc(C(=O)C=Cc4ccc(Cl)cc4Cl)cc3)CC2)cc1 | MCF-10A | cell growth or viability, MTT |  | 50 µM, 96 h | viability | 86% |
| Cc1cc(S(=O)(=O)N[C@H]2CC[C@H](CN3CCN(c4ccc(C5CCC(=O)NC5=O)c(Cl)c4)CC3)CC2)ccc1Nc1ncc(C(F)(F)F)c(N2CCC[C@](C)(O)C2)n1 (stereo partly drawn) | MDCK |  | Caco-2 | 1 µM, 2 h, pH 7.4 | Papp A→B | 1.3 ×10⁻⁶ cm/s |
| CC(=O)N1N=C(c2ccc(NC(=O)CN3CCN(c4ccc(Cl)cc4)CC3)cc2)CC1c1ccco1 (stereo not drawn) | MCF-10A | cell growth or viability, MTT |  | 50 µM, 96 h | viability | 84% |
| C[C@H]1Oc2cc(cnc2N)-c2c(nn(C)c2C#N)CN(C)C(=O)c2ccc(F)cc21 |  |  | male Sprague-Dawley rat, brain | oral, 10 mg/kg, 1 h, single dose | concentration | 495 ng/g |
| O=c1c2c([nH]c3cc(Oc4cccc(OC(F)(F)F)c4)ccc13)CCCC2 |  | metabolic stability | mouse, liver microsomes | 1 µM, pH 7.4 | half-life | > 60 min |
| Cc1cc(S(=O)(=O)N[C@H]2CC[C@H](CN3CCN(c4cccc(NC5CCC(=O)NC5=O)c4)CC3)CC2)ccc1Nc1ncc(C(F)(F)F)c(N2CCC[C@](C)(O)C2)n1 (stereo partly drawn) | MDCK |  | Caco-2 | 1 µM, 2 h, pH 7.4 | Papp A→B | 2.9 ×10⁻⁶ cm/s |
| CCCCN(CCCC)CCCOc1ccc2c(=O)c3c([nH]c2c1)CCCC3 |  | metabolic stability | mouse, liver microsomes | 1 µM, pH 7.4 | half-life | 38.3 min |
| Cc1cc(S(=O)(=O)NC2CC(N3CC[C@@H](OC4CN(c5cccc6c5n(C)c(=O)n6C5CCC(=O)NC5=O)C4)[C@H](F)C3)C2)ccc1Nc1ncc(C(F)(F)F)c(N2CCC[C@](C)(O)C2)n1 (stereo partly drawn) | MDCK |  | Caco-2 | 1 µM, 2 h, pH 7.4 | Papp A→B | 0.9 ×10⁻⁶ cm/s |
| COc1ccc(N2CCN(CC(=O)Nc3ccc(C4=NN(C(C)=O)C(c5ccc(Cl)cc5Cl)C4)cc3)CC2)cc1 (stereo not drawn) | MCF-10A | cell growth or viability, MTT |  | 50 µM, 96 h | viability | 89% |
